Data reported in ChEMBL document CHEMBL1131833, “Synthesis and cytotoxic activity of N-(2-pyridylsulfenyl)urea derivatives. A new class of potential antineoplastic agents” (Bioorg Med Chem Lett, 1999).

Experiments:
Assay type in all cases: functional, cell-based
HT-29 = test: Cytotoxicity against HT-29 colon carcinoma cell line; conditions: Homo sapiens
Method in brief: (§1)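 Growth inhibition read by cell counting after 3 days of continuous exposure to 100, 10, 1, 0.1 or 0.01 µM compound. Parallel cultures counted daily to confirm exponential growth. IC50 from the counts; where inhibition stayed low across the range, reported as > highest tested concentration.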

Homo sapiens = species on record: Homo sapiens; test: Cytotoxicity against normal PMBC cells in clonogenic assay
Method in brief: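 Human peripheral blood mononuclear cells at 2.0-2.5 ×10^6 cells/mL in Iscove's medium. Clonogenic methylcellulose culture (0.9% final) with 30% fetal calf serum, 10% PHA-LCM and 6 U recombinant human erythropoietin plus compound, 14 days at 37°C. Colonies counted; at least 3 independent experiments, each in triplicate, per compound and concentration.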

CCRF-CEM = test: Cytotoxicity against CCRF-CEM lymphocytic leukemia cell line; conditions: Homo sapiens; method in brief: as §1
K562 = test: Cytotoxicity against K-562 myelocytic leukemia cell line; conditions: Homo sapiens; method in brief: as §1
MEL-AC cell line = test: Cytotoxicity against MEL-AC melanoma cell line; conditions: Homo sapiens; method in brief: as §1
Calu-1 = test: Cytotoxicity against HTB-54 lung carcinoma cell line; conditions: Homo sapiens; method in brief: as §1

Row | Compound | IC50 (HT-29) [µM] | IC50 (Homo sapiens) [µM] | IC50 (CCRF-CEM) [µM] | IC50 (K562) [µM] | IC50 (MEL-AC cell line) [µM] | IC50 (Calu-1) [µM]
1 | CCOC(=O)c1cccnc1SNC(=O)Nc1ncccn1 | 4.8 | 13.6 | 15 | 1 | 34 | 1.8
2 | CCOC(=O)c1cccnc1S(=O)(=O)NC(=O)Nc1ccc(Cl)cc1 | > 100 |  | 4.3 | 14 | > 100 | > 100
3 | CCOC(=O)c1cccnc1S(=O)(=O)NC(=O)Nc1ncccn1 | > 100 |  | 3.5 | 53 | 1.2 | 1.6
4 | CCOC(=O)c1cccnc1SNC(=O)Nc1nc(OC)cc(OC)n1 | 96 |  | 0.7 | 43 | 43 | 74
5 | CCOC(=O)c1cc([N+](=O)[O-])cnc1SNC(=O)Nc1ncccn1 | > 100 |  | 1.5 | 0.2 | 0.2 | 14
6 | COc1cccc2c1C(=O)c1c(O)c3c(c(O)c1C2=O)C[C@@](O)(C(=O)CO)C[C@@H]3O[C@H]1C[C@H](N)[C@H](O)[C@H](C)O1 [DOXORUBICIN] | 0.7 | 39.4 |  | 1 | 1.2 | 1.1
